Measurements taken from ChEMBL document CHEMBL3085664, “Structure-activity relationship of imidazopyridinium analogues as antagonists of neuropeptide s receptor” (J Med Chem, 2013).

Tests used:
[1] = target: T1, Neuropeptide S receptor (Homo sapiens, UniProt Q6W5P4); assay: Antagonist activity at neuropeptide S receptor (unknown origin) expressed in CHO cells assessed as inhibition of NPS-induced calcium mobilization after 10 mins by fluorescence assay; assay type: functional, cell-based
T1 sequence (Q6W5P4 whole entry): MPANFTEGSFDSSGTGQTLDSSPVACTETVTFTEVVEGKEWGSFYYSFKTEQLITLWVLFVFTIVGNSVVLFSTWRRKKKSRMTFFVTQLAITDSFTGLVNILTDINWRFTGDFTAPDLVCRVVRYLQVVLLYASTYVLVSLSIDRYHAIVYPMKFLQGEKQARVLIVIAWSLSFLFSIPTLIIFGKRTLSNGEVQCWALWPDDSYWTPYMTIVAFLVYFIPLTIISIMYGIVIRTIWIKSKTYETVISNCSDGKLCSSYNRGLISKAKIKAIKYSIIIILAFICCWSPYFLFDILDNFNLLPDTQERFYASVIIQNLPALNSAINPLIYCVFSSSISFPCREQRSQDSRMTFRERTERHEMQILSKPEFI
Outline: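 CHO-NPSR cells, 2000/well in 1536-well plates, incubated overnight, then loaded with no-wash calcium dye for 1 h at 37°C. Compound in DMSO was added for 10 min. Baseline fluorescence was recorded 6 s at 1 Hz, then EC80 NPS in stimulation buffer was added and recording continued 4 min at 1 Hz on a kinetic reader. IC50 is the mean with SD of two independent experiments in duplicate.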

[2] = target: T1, Neuropeptide S receptor; assay: Antagonist activity at neuropeptide S receptor (unknown origin) expressed in CHO cells assessed as cAMP level after 30 mins by […] assay; assay type: functional, cell-based
Outline: (§1)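 CHO cells stably expressing NPSR, 1800 cells/well in 1536-well format, seeded overnight at 37°C in medium without Geneticin. Stimulation buffer (PBS, 0.1% BSA, 0.05% Tween-20, 500µM Ro 20-1724, EC80 NPS) was added for 30 min at 37°C. cAMP was read by HTRF (d2-cAMP/cryptate anti-cAMP in lysis buffer, 30 min). IC50 is the mean with SD of two independent experiments, each run in duplicate.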

[3] = Metabolic stability in mouse liver microsomes assessed as compound remaining after 15 mins in presence NADPH; assay type: ADME, Microsome; conditions: read-out: Stability
Outline: (§2)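 Compound was incubated with mouse liver microsomes, and percent parent remaining was determined at 15, 30 and 60 min. Values are means from a single experiment run in duplicate.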

[4] = Metabolic stability in mouse liver microsomes assessed as compound remaining after 30 mins in absence NADPH; assay type: ADME, Microsome; conditions: read-out: Stability; outline: as §2
[5] = target: T1, Neuropeptide S receptor; assay: Antagonist activity at neuropeptide S receptor (unknown origin) expressed in CHO cells assessed as inhibition of NPS-induced ERK activation after 20 mins by HTRF assay; assay type: cell-based
[6] = Metabolic stability in mouse liver microsomes assessed as compound remaining after 60 mins in absence NADPH; assay type: ADME, Microsome; conditions: read-out: Stability; outline: as §2
[7] = target: T1, Neuropeptide S receptor; assay: Displacement of [125I]Tyr10-NPS from neuropeptide S receptor (unknown origin)
Outline: (§3)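 Whole CHO cells stably expressing human NPSR at 90–95% confluency in 24-well plates. Cells were incubated with 0.15 nM [125I]Y10-NPS plus increasing compound or unlabeled NPS in DMEM/0.1% BSA, 20°C, 1.5 hr. Nonspecific binding was defined with 1 µM unlabeled human NPS. Cells were washed, lysed in 1 N NaOH and counted by liquid scintillation. IC50 from one experiment in duplicate.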

[8] = Metabolic stability in mouse liver microsomes assessed as compound remaining after 30 mins in presence NADPH; assay type: ADME, Microsome; conditions: read-out: Stability; outline: as §2
[9] = target: T1, Neuropeptide S receptor; assay: Displacement of [125I]Tyr10-NPS from human neuropeptide S receptor expressed in CHO cells after 1.5 hrs by liquid scintillation counting; assay type: cell-based; outline: as §3
[10] = Metabolic stability in mouse liver microsomes assessed as compound remaining after 60 mins in presence NADPH; assay type: ADME, Microsome; conditions: read-out: Stability; outline: as §2
[11] = Metabolic stability in mouse liver microsomes assessed as compound remaining after 15 mins in absence NADPH; assay type: ADME, Microsome; conditions: read-out: Stability; outline: as §2
[12] = target: T1, Neuropeptide S receptor; assay: Antagonist activity at neuropeptide S receptor (unknown origin) assessed as intracellular calcium level by cell based assay; assay type: functional
Outline: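 CHO cells stably expressing NPSR were seeded at 2000 cells/well and incubated overnight at 37 °C, 5% CO2. They were loaded with no-wash calcium dye for 1 h, then preincubated with compound in DMSO for 10 min. Stimulation used NPS at EC80 in PBS/0.1% BSA/0.05% Tween-20 with 500 µM Ro 20-1724. Kinetic fluorescence was read at 1 Hz: 6 s baseline, then 4 min. IC50 is the mean ± SD of two independent experiments, each in duplicate.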

[13] = target: T1, Neuropeptide S receptor; assay: Antagonist activity at neuropeptide S receptor (unknown origin) assessed as cAMP level by cell based assay; assay type: functional; outline: as §1
[14] = target: T2, Neuropeptide S receptor (Homo sapiens) (UniProt Q6W5P4); assay: Antagonist activity at neuropeptide S receptor (unknown origin) expressed in CHO cells assessed as inhibition of NPS-induced ERK activation at 50 uM after 20 mins by HTRF assay relative to control; assay type: cell-based
T2 sequence (whole entry): T1 sequence (Q6W5P4 whole entry)

| Structure (SMILES) | IC50 ([1]; read-out: IC50) [nM] | IC50 ([2]; read-out: IC50) [nM] | other results |
| --- | --- | --- | --- |
| COc1cccc(/C=C/C[n+]2c(C)c(P(=S)(c3ccccc3)c3ccccc3)n3ccccc32)c1 | 3.2 | 110 | – |
| Cc1c(P(=S)(c2ccccc2)c2ccccc2)n2ccccc2[n+]1C/C=C/c1ccc(C(F)(F)F)cc1 | 4.5 | 400 | – |
| CCC(C)(CCN1CCOCC1)N(Cc1cc2ccccc2n(C)c1=O)C(=O)C1CCCCC1 (stereo not given) | 55 | 1.2 | remaining at 0.25 h [3]: 0%; remaining at 0.5 h [4]: 97%; IC50 [5]: 11 nM; remaining at 1 h [6]: 94%; IC50 [7]: 1.3 nM; remaining at 0.5 h [8]: 0%; IC50 [9]: 6.7 nM; remaining at 1 h [10]: 0%; remaining at 0.25 h [11]: 103% |
| Cc1nc2ccccn2c1P(=S)(c1ccccc1)c1ccccc1 | 1000 | 18000 | IC50 [5]: 9.1 nM |
| Cc1c(P(=S)(c2ccccc2)c2ccccc2)n2ccccc2[n+]1C/C=C/c1ccc2ccccc2c1 | 64 | 1300 | – |
| O=C(NCc1ccccc1)N1CCN2C(=O)OC(c3ccccc3)(c3ccccc3)C2C1 (stereo not given) | – | – | IC50 [12]: 26 nM |
| COc1ccc(C2c3c(ccc4ccccc34)OC3N=CN(CCN4CCOCC4)C(=N)C32)cc1OC (stereo not given) | – | – | IC50 [7]: 190 nM; IC50 [12]: 1400 nM; IC50 [13]: 4900 nM |
| C[n+]1cc(P(=S)(c2ccccc2)c2ccccc2)n2ccccc21 | 2500 | 39000 | inhibition [14]: < 50% |
| OC(c1ccccc1)(c1ccccc1)c1cnc2ccccn12 | – | – | IC50 ([1]; cho): Not Active |
| Cc1nc2ccccn2c1C(O)(c1ccccc1)c1ccccc1 | – | – | IC50 ([1]; cho): Not Active |
| Cc1c(P(=S)(c2ccccc2)c2ccccc2)n2ccccc2[n+]1CCCCCc1ccccc1 | 13 | 710 | IC50 [5]: 6.2 nM |
| O=C1c2ccccc2C(=O)C1(c1ccccc1)N1CCN(Cc2ccccc2)CC1 | – | – | IC50 [12]: 27 nM |
| O=P(c1ccccc1)(c1ccccc1)c1cnc2ccccn12 | – | – | IC50 ([1]; cho): Not Active |
| Cc1c(P(=S)(c2ccccc2)c2ccccc2)c2ccccc2n1C | 2800 | – | IC50 ([2]; cho): Not Active; inhibition [14]: < 50% |
| Cc1nc2ccccn2c1P(=O)(c1ccccc1)c1ccccc1 | 27000 | – | IC50 ([2]; cho): Not Active |
| Cc1c(P(=S)(c2ccccc2)c2ccccc2)n2ccccc2[n+]1CCCCc1ccccc1 | < 0.5 | 940 | IC50 [5]: 15 nM |

| Structure (SMILES) | IC50 ([1]; read-out: IC50) [nM] | IC50 ([2]; read-out: IC50) [nM] | other results |
| --- | --- | --- | --- |
| C[n+]1cc(C(O)(c2ccccc2)c2ccccc2)n2ccccc21.O=C([O-])C(F)(F)F | – | – | IC50 ([1]; cho): Not Active |
| Cc1ccc(/C=C/C[n+]2c(C)c(P(=S)(c3ccccc3)c3ccccc3)n3ccccc32)cc1 | 9 | 330 | – |
| Cc1c(P(=S)(c2ccccc2)c2ccccc2)n2ccccc2[n+]1CCCc1ccccc1 | < 0.5 | 110 | – |
| Cn1cc(P(=S)(c2ccccc2)c2ccccc2)c2ccccc21 | 7300 | – | IC50 ([2]; cho): Not Active |
| S=P(c1ccccc1)(c1ccccc1)c1cnc2ccccn12 | 4030 | 63000 | inhibition [14]: < 50% |
| Cc1c(P(=S)(c2ccccc2)c2ccccc2)n2ccccc2[n+]1C/C=C/c1cccc(Cl)c1 | 9.2 | 220 | – |
| Cc1c(C(O)(c2ccccc2)c2ccccc2)n2ccccc2[n+]1C.O=C([O-])C(F)(F)F | – | – | IC50 ([1]; cho): Not Active |
| Cc1c(P(=S)(c2ccccc2)c2ccccc2)n2ccccc2[n+]1C/C=C/c1ccccc1Cl | 3.4 | 94 | – |
| Cc1c(P(=S)(c2ccccc2)c2ccccc2)n2ccccc2[n+]1C/C=C/c1ccc(Cl)cc1 | 2.2 | 120 | – |
| Cc1c(P(=S)(c2ccccc2)c2ccccc2)n2ccccc2[n+]1C/C=C/c1ccc(F)c(Br)c1 | 45 | 840 | – |
| Cc1c(P(=S)(c2ccccc2)c2ccccc2)n2ccccc2[n+]1CCc1ccccc1 | 73 | 2100 | IC50 [5]: 16 nM |
| Cc1c(P(=S)(c2ccccc2)c2ccccc2)n2ccccc2[n+]1C/C=C/c1cccc(Br)c1 | 23 | 670 | – |
| c1ccc(P(c2ccccc2)c2cnc3ccccn23)cc1 | 35000 | – | IC50 ([2]; cho): Not Active |
| Cc1c(P(=S)(c2ccccc2)c2ccccc2)n2ccccc2[n+]1Cc1ccccc1 | 32 | 1300 | IC50 [5]: 16 nM |
| Cc1c(P(=S)(c2ccccc2)c2ccccc2)n2ccccc2[n+]1C/C=C/c1ccc(F)cc1 | 3.4 | 71 | – |
| Cc1c(P(=S)(c2ccccc2)c2ccccc2)n2ccccc2[n+]1C/C=C/c1ccc(Br)cc1 | 5.7 | 170 | – |
